Active and inactive are the calls of the source. No cut-off for these calls is given here.
Legend:
[1] = biological target: T1, Kappa-type opioid receptor (Homo sapiens, UniProt P41145); test: Binding affinity to kappa opioid receptor (unknown origin)
Mu-type opioid receptor [2] = biological target: T2, Mu-type opioid receptor (Homo sapiens, UniProt P35372); test: Binding affinity to mu opioid receptor (unknown origin)
[3] = biological target: T3, Delta-type opioid receptor (Homo sapiens, UniProt P41143); test: Binding affinity to delta opioid receptor (unknown origin)
Mu-type opioid receptor [4] = biological target: T2, Mu-type opioid receptor; test: biochemical; format: cell-based, CHO
[5] = biological target: T1, Kappa-type opioid receptor; test: Displacement of [3H]U69,593 from human recombinant kappa opioid receptor expressed in CHO cell membranes after 2 hrs by liquid scintillation counting analysis; format: cell-based
[6] = biological target: T3, Delta-type opioid receptor; test: Displacement of [3H]DADLE from human recombinant delta opioid receptor expressed in CHO cell membranes after 2 hrs by liquid scintillation counting analysis
In short: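 Human DOR stably expressed in CHO cells; washed membranes (~30 µg protein/tube) incubated with ~2 nM [3H]DADLE and 10 drug concentrations in 50 mM Tris-HCl pH 7.4 with protease inhibitors, 2 h at 25 °C. Levallorphan defined nonspecific binding.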

Homo sapiens [7] = species on record: Homo sapiens; test: Selectivity ratio of Ki for human recombinant kappa opioid receptor to Ki for human recombinant mu opioid receptor
Homo sapiens [8] = species on record: Homo sapiens; test: Selectivity ratio of Ki for human recombinant mu opioid receptor to Ki for human recombinant delta opioid receptor
Homo sapiens [9] = species on record: Homo sapiens; test: Selectivity ratio of Ki for human recombinant kappa opioid receptor to Ki for human recombinant delta opioid receptor
[10] = biological target: T3, Delta-type opioid receptor; test: Antagonist activity at human recombinant delta opioid receptor expressed in mouse/rat NG108-15 cell membranes assessed as inhibition of SNC80-induced [35S]GTPgammaS binding by liquid scintillation counting analysis; format: functional
[11] = biological target: T3, Delta-type opioid receptor; test: Partial agonist activity at human recombinant delta opioid receptor expressed in mouse/rat NG108-15 cell membranes assessed as stimulation of [35S]GTPgammaS binding after 3 hrs by liquid scintillation counting analysis; format: functional
In short: (§1)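 DOR function measured in NG108-15 neuroblastoma-glioma membranes. Incubated with drug, GDP and 50 pM final [35S]GTPγS in 50 mM Tris-HCl pH 7.4, 100 mM NaCl, 10 mM MgCl2, 1 mM EDTA, 1 mM DTT, 0.1% BSA, 3 h at 25 °C. Unlabelled GTPγS defined nonspecific binding. Bound label collected on GF/B filters and scintillation counted; ED50 and Emax reported.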

[12] = biological target: T3, Delta-type opioid receptor; test: Partial agonist activity at human recombinant delta opioid receptor expressed in mouse/rat NG108-15 cell membranes assessed as stimulation of [35S]GTPgammaS binding after 3 hrs by liquid scintillation counting analysis relative to SNC80; format: functional; in short: as §1

T2 sequence (P35372 whole entry): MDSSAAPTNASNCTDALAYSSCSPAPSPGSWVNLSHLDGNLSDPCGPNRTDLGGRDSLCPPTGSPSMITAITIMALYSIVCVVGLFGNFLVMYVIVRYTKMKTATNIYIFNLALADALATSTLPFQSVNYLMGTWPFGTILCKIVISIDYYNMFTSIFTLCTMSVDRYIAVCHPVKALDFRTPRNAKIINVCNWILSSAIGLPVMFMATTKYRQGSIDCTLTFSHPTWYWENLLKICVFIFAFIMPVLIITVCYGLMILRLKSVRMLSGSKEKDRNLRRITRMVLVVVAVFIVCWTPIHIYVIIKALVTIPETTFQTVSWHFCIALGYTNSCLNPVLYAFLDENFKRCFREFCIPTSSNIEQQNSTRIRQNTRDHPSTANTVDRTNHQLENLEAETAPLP
T1 sequence (P41145 whole entry): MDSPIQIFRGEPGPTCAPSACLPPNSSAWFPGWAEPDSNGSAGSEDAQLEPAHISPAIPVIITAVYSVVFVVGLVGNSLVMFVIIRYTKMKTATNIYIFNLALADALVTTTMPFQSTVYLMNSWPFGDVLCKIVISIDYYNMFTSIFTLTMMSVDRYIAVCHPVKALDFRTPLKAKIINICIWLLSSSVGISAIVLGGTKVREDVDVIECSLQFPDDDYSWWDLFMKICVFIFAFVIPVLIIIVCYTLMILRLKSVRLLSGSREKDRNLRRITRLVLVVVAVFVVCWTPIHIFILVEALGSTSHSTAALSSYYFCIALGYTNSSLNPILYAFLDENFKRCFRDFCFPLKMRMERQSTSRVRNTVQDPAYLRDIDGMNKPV
T3 sequence (P41143 whole entry): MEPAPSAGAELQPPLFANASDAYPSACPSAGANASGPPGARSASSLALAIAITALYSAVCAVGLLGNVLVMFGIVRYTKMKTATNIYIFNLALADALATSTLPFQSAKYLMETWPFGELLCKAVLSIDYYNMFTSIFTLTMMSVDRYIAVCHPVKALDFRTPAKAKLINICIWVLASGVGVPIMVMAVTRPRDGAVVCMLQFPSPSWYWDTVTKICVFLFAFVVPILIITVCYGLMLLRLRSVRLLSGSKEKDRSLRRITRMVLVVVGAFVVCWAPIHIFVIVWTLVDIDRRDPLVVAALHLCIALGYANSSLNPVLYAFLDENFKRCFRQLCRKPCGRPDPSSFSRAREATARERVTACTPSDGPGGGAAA

Structure (SMILES) | Ratio Ki (Homo sapiens [7]) | Ratio Ki (Homo sapiens [8]) | Ratio Ki (Homo sapiens [9]) | Ke [10] | further results
CC[C@@]12CCN(CC3CC3)C[C@@H]1Oc1ccc(O)cc12 |  |  |  |  | Ki [1]: 34 nM; Ki (Mu-type opioid receptor [2]): 4 nM; Ki [3]: 53 nM
CC[C@@]12CCN(CCc3ccccc3)C[C@@H]1Oc1ccc(O)cc12 |  |  |  |  | Ki (Mu-type opioid receptor [2]): 0.9 nM
CN1CC[C@@]2(Cc3ccccc3)c3cc(O)ccc3O[C@H]2C1 (racemic) |  |  |  |  | Ki (Mu-type opioid receptor [4]): 60 nM; Ki [5]: 2880 nM; Ki [6]: 64 nM
CN1CC[C@@]2(CCc3ccccc3)c3cc(O)ccc3O[C@H]2C1 (racemic) |  |  |  |  | Ki (Mu-type opioid receptor [4]): 66 nM; Ki [5]: 3540 nM; Ki [6]: 551 nM
CC[C@@]12CCN(C)C[C@@H]1Oc1ccc(O)cc12 (racemic) | > 263 | 0.09 | > 23 |  | Ki (Mu-type opioid receptor [4]): 19 nM; Ki [5]: > 5000 nM; Ki [6]: 212 nM
CCCC[C@@]12CCN(C)C[C@@H]1Oc1ccc(O)cc12 (relative stereo) | 20 | 0.5 | 9 |  | 
CN1CC[C@@]2(C)c3cc(O)ccc3O[C@H]2C1 (relative stereo) | > 10 | 0.04 | > 0.4 |  | 
CN1CC[C@@]2(CCCCCc3ccccc3)c3cc(O)ccc3O[C@H]2C1 (relative stereo) | 3 | 0.4 | 0.95 | > 200 nM | 
CN1CC[C@@]2(CCc3ccc(F)cc3)c3cc(O)ccc3O[C@H]2C1 (relative stereo) | 17 | 1.3 | 22 |  | 
CN1CC[C@@]2(CCc3ccccc3F)c3cc(O)ccc3O[C@H]2C1 (relative stereo) |  |  |  | 29 nM | 
Oc1ccc2c(c1)[C@]1(CCc3ccccc3)CCN(CC3CC3)C[C@@H]1O2 (relative stereo) |  |  |  |  | ED50 [11]: inactive
Oc1ccc2c(c1)[C@]1(CCc3ccccc3)CCN(CCc3ccc(C(F)(F)F)cc3)C[C@@H]1O2 (relative stereo) |  |  |  | 827 nM | Emax [12]: 46%
Oc1ccc2c(c1)[C@]1(CCc3ccccc3)CCN(CCc3ccc(F)cc3)C[C@@H]1O2 (relative stereo) |  |  |  | 213 nM | Emax [12]: 29%
Oc1ccc2c(c1)[C@]1(CCc3ccccc3)CCN(CCc3cccc(C(F)(F)F)c3)C[C@@H]1O2 (relative stereo) |  |  |  | 455 nM | 
Oc1ccc2c(c1)[C@]1(CCc3ccccc3)CCN(CCc3ccccc3)C[C@@H]1O2 (relative stereo) |  |  |  | 258 nM | Emax [12]: 29%
Oc1ccc2c(c1)[C@]1(CCc3ccccc3)CCN(CCc3ccccc3C(F)(F)F)C[C@@H]1O2 (relative stereo) | 11 | 1.3 | 14 |  | 
Oc1ccc2c(c1)[C@]1(CCc3ccccc3)CCN(CCc3ccccc3F)C[C@@H]1O2 (relative stereo) |  |  |  | 37 nM | ED50 [11]: inactive

Source: ChEMBL document CHEMBL2384966, “Probes for narcotic receptor mediated phenomena. 47. Novel C4a- and N-substituted-1,2,3,4,4a,9a-hexahydrobenzofuro[2,3-c]pyridin-6-ols” (Bioorg Med Chem, 2013)
